Screens: PubChem, several laboratories
TbHK1 inh: T. brucei hexokinase 1 inhibition; recombinant TbHK1, G6PDH-coupled NADH A340; actives 0.11% (n = 220,000); inhibition, % at 10 µM; AID 1430;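 active = inhibition of 50% or more in the single-dose primary screen; inactive = inhibition below 50%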
HSF1 inhib: HSF1 inhibition; activity change, negative = inhibition, % at 7.5 µM (by protocol); actives 0.77% (n = 300,000); NIH3T3-HGL HSE-luciferase, MG132-induced, luminescence 8 h; hits give low values;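 active = more than half of replicate wells show activity change below -50%, luminescence cut by over half; inconclusive = some wells, but at most half, below -50%; inactive = no replicate well below -50%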;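 also: luciferase reports HSF-1 transcriptional activity via heat shock element; 0% = median of DMSO wells and -100% = zero luminescence signal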
Hsp70 activator: Hsp70 transcriptional activation, primary screen; HeLa Hsp70 promoter luciferase reporter, luminescence; scaled: vehicle 0, proteasome-inhibitor control 100%; activation, % at 10 µM; actives 0.04% (n = 200,000); AID 1203;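 active = activation above the mean across all tested compounds plus 3 SD, cutoff set per campaign, cut at about 5.5% in these data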;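 also: 100% = MG132 at 30 µM as the positive control and 0% = DMSO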
HKDC1 inhibitor: HKDC1 (human) hexokinase inhibition. Q2TB90. AID 493160. inhibition, % at 20 µM. actives 0.16% (n = 340,000). recombinant HKDC1, G6PDH/diaphorase resazurin coupled fluorescence;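 active = inhibition above about 35% when tested at 20 µM, limit read from the data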;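 also: plate controls were DMSO wells with enzyme for no effect and DMSO wells lacking enzyme for full effect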
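Test system: Recombinant HKDC1 (HK5) hexokinase enzyme, produced in-house | Input: HKDC1 at 5 µg/mL | Buffer or medium: Tris pH 8.0 buffer with MgCl2, Tween-20, BSA, BME | Schedule: 90 min reaction incubation at room temperature, dark | Technique: Resazurin-to-resorufin fluorescence via G6PDH and diaphorase coupling, 525/613 nm | Controls: DMSO wells with and without enzyme mix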
HSP90 inh: HSP90 refolding inhibition in rabbit reticulocyte lysate. inhibition, % at 5.6 µM. actives 0.91% (n = 290,000). luciferase refolding luminescence, 3 h. AID 1789;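 active = inhibition above the screen-wide mean plus 3 SD, computed separately per campaign, cut at about 16% in these data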;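 also: 0% = DMSO wells and 100% = 60 µM geldanamycin wells; inhibitors lower the luminescence because luciferase stays unfolded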
HSF1 activator: increases HSF-1 driven luciferase reporter signal; AID 504408; actives 1.7% (n = 300,000); activation, % at 9 µM; NIH3T3-HGL HSF-1 luciferase reporter, MG132, 8 h; 100% = twice DMSO control signal;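 active = mean replicate activation of at least 50% with a set share of replicates each reaching 50%; inconclusive = only one of those two conditions met; inactive = mean below 50% and too few replicates reaching it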;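 also: 0% = median of the neutral control wells and 100% = twice that signal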
* marks the source's active call; other numbers are inactive results; ? = inconclusive; . = no result shown. The list is not random: actives were taken first. Their share in the collection is about 3.1%.

SMILES	TbHK1 inh	HSF1 inhib	Hsp70 activator	HKDC1 inhibitor	HSP90 inh	HSF1 activator
COc1ccc(N=Nc2n(C)c3ccccc3[n+]2C)cc1	-1	-27	.	.	79*	-45
Cc1ccc(OCc2cc(C(=O)N3CCN(C)C[C@@H]3c3ccccc3)no2)cc1C	.	27	.	2	-2	56*
O=C(Nc1cccc2cccnc12)c1ccccc1Cl	.	50	.	3	.	91*
O=C(NCC1CCCO1)c1cn(Cc2ccccc2)nc1-c1ccc(Cl)cc1 (centres undefined)	.	.	.	1	.	.
COc1ccc(-c2cc3cccc(OC)c3oc2=O)cc1	.	-6	.	-2	14	26
CCOC(=O)C(CC(=O)Nc1nc(C(C)=O)c(C)s1)C(C)c1ccccc1 (centres undefined)	.	3	.	0	2	26
CC(C)Cn1c(N)c(C(=O)COC(=O)C2CC(=O)N(c3ccc4c(c3)OCCO4)C2)c(=O)n(C)c1=O (centres undefined)	.	-1	.	-3	.	8
COc1cc([N+](=O)[O-])ccc1-c1ccc(/C=N\n2cnnc2)o1	.	1	.	1	2	0
Cc1oc(=O)c(NC(=O)c2ccccc2)cc1C(N)=O	-20	-5	0	-14	0	8
CSc1nccc(NC(=O)c2cccc(Br)c2)n1	.	-4	.	-1	0	18
O=C1c2cccc3cc([N+](=O)[O-])cc(c23)C(=O)N1CCN1CCCC1	-36	32	.	3	2	61*
CCOc1cc2c(cc1OCC)CN(C(=O)c1cccc(S(=O)(=O)N3CCCC3)c1)CC2	.	.	.	-3	.	.
COC(=O)c1cccc(NC(=O)CN2CCN(Cc3ccccc3)CC2)c1	-2	-62*	0	0	-3	-70
Cc1oc(-c2ccccc2F)nc1CS(=O)(=O)CC(=O)NCCCN1CCN(C)CC1	.	100	.	-2	1	148*
COc1ccc(C(c2c(C)n(C)n(-c3ccccc3)c2=O)c2c(C)n(C)n(-c3ccccc3)c2=O)cc1OC	.	7	.	-3	1	28
CC(C)CCNC(=O)CSc1nc2ccccc2c(=O)[nH]1	-2	22	1	3	0	55*
COCCCNC(=O)CC(NS(=O)(=O)c1ccc(C)cc1)c1ccc(OC)cc1 (centres undefined)	0	-77*	0	-11	-2	-80
CC(C)c1c(O)ccc2c1CC[C@H]1C(C)(C)CCC[C@]21C	.	.	.	0	.	.
Clc1ccc2nc(COc3ccccc3)[nH]c2c1	.	20	.	3	3	34
CCN1CCN(c2c(Cl)cccc2NC(=O)c2cc3ccccc3o2)CC1	.	-6	.	-9	-4	-4
O=C(NCCOc1ccc(F)cc1)C1CCC(=O)N(CCc2ccccn2)C1 (centres undefined)	.	-4	.	2	-3	2
CC(=NNC(=S)N(Cc1ccccn1)Cc1ccccn1)c1cnccn1	.	.	.	-38	.	.
Cc1ccc(NC(=O)CSCc2cc(=O)n3cc(C)sc3n2)c(C)c1	.	-59*	.	-1	-1	-69
Cc1ccc(NC(=O)CSc2nc(=O)n(CCN(C)C)c3c2CCCC3)cc1Cl	.	-2	.	-2	.	-6
CCOc1ccc(N2CSC(=S)N(c3ccc(OCC)cc3)C2)cc1	33	-65*	.	-1	1	-71
SMILES	TbHK1 inh	HSF1 inhib	Hsp70 activator	HKDC1 inhibitor	HSP90 inh	HSF1 activator
COc1ccc(N=N/C(=C\O)C(=O)c2cccs2)cc1	-3	54	0	1	2	67*
CC(C)(C)n1ncc2c(=O)n(CC(=O)NCc3ccco3)cnc21	1	11	0	-4	4	24
CC1CCc2sc(C(=O)N3CCN(c4ncccn4)CC3)cc2C1 (centres undefined)	.	2	.	1	3	11
CCOC(=O)/C=C(/C)N1N=C(c2ccc(OC)cc2)CC1c1cccc([N+](=O)[O-])c1 (centres undefined)	16	26	0	-6	-6	59*
CCOC(=S)SCC(=O)Nc1nc(-c2ccc(Br)cc2)cs1	7	7	0	-5	-2	7
CC(=O)C(Cc1ccccc1)NC(=O)CCl (centres undefined)	-3	3	0	-5	1	-6
Cc1nc2scc(C)n2c(=O)c1S(=O)(=O)N1CCN(c2cccc(C(F)(F)F)c2)CC1	.	-65*	.	0	-1	-70
OCC1(CCCc2ccccc2)CCN(C2CCSCC2)CC1	-3	23	0	-13	-4	74*
Cc1cccc(OCC(=O)Nc2ccc3c(c2)nc(CCN2CCCCC2)n3C)c1	.	84	.	-4	-1	84*
C=CC[C@@H](CC(=O)N[C@H](CO)Cc1ccccc1)C(=O)N[C@@H](COC(=O)[C@@H](CC=C)CC(=O)OC(C)(C)C)Cc1ccccc1	.	.	.	-1	.	.
Cc1cccc(C(C)C)c1NC(=O)c1ccc(COc2ccc3c(C)cc(=O)oc3c2)cc1	-6	17	0	-5	-3	66*
CCc1cc(CNC(=O)c2ccc(OC3CCN(C(C)=O)CC3)c(OC)c2)on1	.	-3	.	-3	-3	2
Cc1cc(SC#N)cc(C)c1NC(=O)CCl	-3	126	0	1	3	136*
COc1cccc(CNc2ncc(Br)cc2Br)c1O	-3	107	0	-8	-6	138*
CC(NC(=O)c1ccc(C(C)(C)C)cc1)C(c1cccs1)N1CCOCC1 (centres undefined)	.	26	.	-3	-1	69*
Cc1ccc2c(c1)C1(OCCCO1)C(=O)N2	.	-4	.	5	0	-1
O=c1o[nH]c(-c2ccccc2)c1-c1ccccc1	.	-60*	.	-5	.	-67
CCC(=O)Nc1cccc(-c2nc3ccccc3o2)c1	-3	-23	0	2	8	-34
Clc1ccccc1OCCCOc1cccc2cccnc12	.	121	.	-2	2	106*
COc1ccccc1CCNC(=O)c1ccc(NC(=O)CC2SC(N3CCCCC3)=NC2=O)cc1 (centres undefined)	.	.	.	-2	.	.
CCCC(=O)Nc1cccc(NC(=O)c2cccc([N+](=O)[O-])c2C)c1	35	-71*	-1	1	3	-77
OC12CCCCC1C(c1ccc3c(c1)OCO3)N(Cc1ccc(F)cc1)CC2 (centres undefined)	-2	23	0	0	1	54*
CC(=O)N/N=C(/C)c1ccc(NC(=O)c2csc(C)c2C)cc1	.	43	.	-2	1	71*
